Sampled rows, rich in hits. Any-hit rate of the full collection: about 2.4%.
STAT1 blocker: STAT1 signaling inhibitors, primary screen, cell-based, HTS, luciferase reporter; inhibition, % at 5.5 µM; 0.35% of 200,000 active; NIH 3T3 STAT1-luciferase reporter, IFN-gamma, luminescence;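 active = inhibition above a set limit, the mean inhibition across all tested compounds plus 3 SD, cut at about 34% in these data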
STAT3 inh-1: IL-6 driven STAT3 reporter inhibitors, primary screen, U3A cells, luciferase, luminescence, MLSCN library; IL-6 STAT3-luciferase reporter; host cell line lacks STAT1; inhibition, % at 5.5 µM; 0.89% of 190,000 active; AID 862, 2007;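 active = inhibition above the mean inhibition across all screened compounds plus 3 SD, cut at about 44% in these data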
MT stabilizer: microtubule stabilizers in HeLa cells, primary screen, imaging, high-content imaging; HeLa tubulin immunostaining HCS, 24 h; share of cells brighter than vehicle mean+2SD; % tubulin-high responders, % at 10 µM; 0.83% of 200,000 active;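 active = plate Z-score above 3 for both tubulin-high and condensed-nucleus cell shares, with cell loss under 80%, at 10 µM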;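 also: anti alpha tubulin signal scored within the nucleus-defined area of each cell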
STAT3 act: IL-6 driven STAT3 reporter potentiators, primary screen, U3A cells, luciferase, luminescence, MLSCN library. 0.91% of 190,000 active. IL-6 STAT3-luciferase reporter; 100% = signal with IL-6 EC80 alone. activation (% of control), % at 5.6 µM. AID 871, 2007;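 active = activation above the screen-wide mean of compound activation plus 3 SD, cut at about 130% in these data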
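Test system: STAT3-luciferase reporter U3A cells; Detection: reporter luminescence signal; Times: 1 h compound pre-exposure, 6 h IL-6 stimulation, 37 °C; Benchmarks: IL-6-only high control; Also added: IL-6 stimulus at 33 ng/mL final.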
bCat nuc transl: modulators of beta-catenin nuclear translocation, primary screen, imaging, HeLa cells, immunofluorescence, high-content; nuclear translocation activity, % at 5 µM; 0.3% of 190,000 active;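 active = nuclear translocation activity above 50% at 5 µM, with a well cell count of 50 or more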;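 also: per-cell ratio of nuclear to cytoplasmic median beta-catenin stain intensity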
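assay system = human HeLa cells, endogenous beta-catenin | times = compound treatment 24 h, 37°C, 5% CO2 | detection = Anti-beta-catenin immunofluorescence on PFA-fixed, Triton-permeabilized cells, DAPI nuclei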
STAT3 inh-2: STAT3 reporter inhibitors, retest of hits, confirmation, U3A cells, luciferase, luminescence | shares compounds with STAT3 inh-1 | IL-6 STAT3 luciferase reporter; cell line lacks STAT1 | inhibition, % at 5.7 µM | 45% of 1,200 active | AID 1265, 2008;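 active = inhibition above the hit cutoff computed for the primary STAT3 screen, cut at about 44% in these data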
NFkB inh STAT3ct: NF-kB reporter inhibitors in human cells, confirmation, counter-screen for STAT3 inhibitor project, cell-based, HEK293T, luciferase, TNF-alpha stimulus; shares compounds with STAT3 inh-1; TNF-alpha induced; inhibition, % at 5.7 µM; AID 1308, 2008; 36% of 1,200 active;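 active = inhibition above the mean of solvent-only control wells plus 3 SD, cutoff set per campaign, cut at about 13% in these data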
STAT1 inh 2: STAT1 reporter inhibitors, IFN-gamma induced, confirmation, counter-screen for STAT3 inhibitor project, cell-based, NIH 3T3, luciferase luminescence | NIH 3T3 STAT1-luciferase reporter | inhibition, % at 5.7 µM | shares compounds with STAT3 inh-1 | 27% of 1,200 active | AID 1317, 2008;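 active = inhibition above the mean plus 3 SD of solvent-only control wells, limit set per screening run, cut at about 16% in these data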
Large screens that a line does not name were inactive (follow-up assays come after a bar, where shown).

COc1ccc(Cn2c(=O)[nH]c3cc(C(=O)N4CCN(Cc5ccccc5)CC4)ccc3c2=O)cc1	STAT3 inh-1 64 | STAT3 inh-2 56 | NFkB inh STAT3ct 16 | STAT1 inh 2 inactive
CCCCNS(=O)(=O)c1ccc(NS(=O)(=O)c2c(C)cc(C)cc2C)cc1	none (no result: bCat nuc transl)
Cc1cccc(Nc2nc(-c3c(C)nc4ccccn34)cs2)c1	STAT3 inh-1 58, MT stabilizer 21 | STAT3 inh-2 62 | NFkB inh STAT3ct 18 | STAT1 inh 2 inactive
O=C(c1cc2sccc2n1Cc1ccc(F)cc1)N1CCN(c2nc3ccccc3s2)CC1	STAT3 inh-1 47 | STAT3 inh-2 inactive | NFkB inh STAT3ct inactive | STAT1 inh 2 17
O=C(c1cc2nc(-c3ccc(Cl)cc3)cc(C(F)(F)F)n2n1)N1CCOCC1	none
Cc1cc(C)c(S(=O)(=O)NC(C)C)c(C)c1-n1cnnn1	none
Cc1ccc(C(=O)CSc2cnc3ccccc3n2)cc1C	STAT3 inh-1 54 (no result: bCat nuc transl) | STAT3 inh-2 inactive | NFkB inh STAT3ct inactive | STAT1 inh 2 inactive
O=C(Nc1ccc(Cl)cc1)Nc1ccccc1C(=O)O	STAT3 inh-1 62 | STAT3 inh-2 inactive | NFkB inh STAT3ct inactive | STAT1 inh 2 inactive
COC(=O)c1ccc(NC(=O)CCN2CCN(CCC(=O)Nc3ccc(C(=O)OC)cc3)CC2)cc1	STAT3 inh-1 49 | STAT3 inh-2 inactive | NFkB inh STAT3ct inactive | STAT1 inh 2 inactive
O=C(Nc1ccc(Cl)c(Cl)c1)Nc1ccccc1C(=O)O	STAT3 inh-1 53 | STAT3 inh-2 inactive | NFkB inh STAT3ct inactive | STAT1 inh 2 inactive
Nc1nc2ccccc2n1C(=O)c1ccc(F)cc1	STAT3 inh-1 68 | STAT3 inh-2 inactive | NFkB inh STAT3ct inactive | STAT1 inh 2 inactive
O=C(Cn1cnc2sc(-c3ccccc3)cc2c1=O)NCCc1ccccc1	none (no result: bCat nuc transl)
CCOC(=O)/C(C#N)=C(\O)c1ccc(NC(=O)c2ccc([N+](=O)[O-])cc2)cc1	none (no result: STAT1 blocker, STAT3 inh-1, MT stabilizer, STAT3 act)
CCOc1ccc(-c2nnc(-c3cccs3)o2)cc1	STAT3 inh-1 79 | STAT3 inh-2 inactive | NFkB inh STAT3ct inactive | STAT1 inh 2 inactive
C=CCN1C(=O)/C(=c2\sc3nc(=O)c(Cc4ccc(OC)c(OC)c4)nn3c2=O)c2ccccc21	none (no result: STAT1 blocker, STAT3 inh-1, MT stabilizer, STAT3 act)
N=c1c2c(n(Cc3cccc(Cl)c3)c3c1CCC3)CCCC2	STAT3 inh-1 54 | STAT3 inh-2 45 | NFkB inh STAT3ct inactive | STAT1 inh 2 25
Cn1c(C(=O)N2CCN(c3nc4ccccc4s3)CC2)cc2sccc21	none
CC(=O)c1nn(-c2cccc(Br)c2)cc1C(=O)c1ccc(Cl)cc1	none (no result: bCat nuc transl)
O=C(O)c1cccc(-c2nnn(Cc3ccccc3Cl)n2)c1	STAT1 blocker 44, STAT3 inh-1 70 | STAT3 inh-2 61 | NFkB inh STAT3ct 37 | STAT1 inh 2 40
Cc1cc(NC(=O)c2ccc3c(c2)OCCO3)no1	STAT3 inh-1 74 (no result: bCat nuc transl) | STAT3 inh-2 inactive | NFkB inh STAT3ct inactive | STAT1 inh 2 inactive
COc1ccc(Br)cc1/C(C)=N/NC1=NCCN1	STAT3 inh-1 54 | STAT3 inh-2 47 | NFkB inh STAT3ct inactive | STAT1 inh 2 inactive
Cc1nc2ccc(NC(=O)c3ccc4ccccc4n3)cc2s1	none
CC1(C)CC(N2CCN(c3ccccc3)CC2)=CC(=[N+]2CCCC2)C1	STAT3 inh-1 80 | STAT3 inh-2 77 | NFkB inh STAT3ct inactive | STAT1 inh 2 27
COc1ccc(-c2cc(=O)c3ccccc3o2)cc1	none (no result: STAT1 blocker, STAT3 inh-1, MT stabilizer, STAT3 act)
CS(=O)(=O)N1CCc2cc(-c3csc(NC(=O)Cc4cccs4)n3)ccc21	STAT3 inh-1 82 | STAT3 inh-2 72 | NFkB inh STAT3ct 19 | STAT1 inh 2 inactive
Cc1cccc(OCC(=O)Nc2ccc(N3CCN(C(=O)c4ccco4)CC3)cc2)c1	STAT3 inh-1 54 (no result: bCat nuc transl) | STAT3 inh-2 49 | NFkB inh STAT3ct inactive | STAT1 inh 2 17
Cc1ccc(S(=O)(=O)N2CCOCC2)cc1NC(=O)COC(=O)c1cccnc1Cl	none
